Reference: the RNAGym collection of RNA variant scans (doi:10.1126/science.aae0568)
This sample holds only a part of the variants without activity.

B1: tRNA (parent)
chain: GUUCCGUUGGCGUAAUGGUAACGCGUCUCCCUCCUAAGGAGAAGACUGCGGGUUCGAGUCCCGUACGGAACG

Variants of: B1
Test: yeast fitness relative to wild type (ratio to wild type); higher = fitter; tRNA-Arg(CCU), competitive growth, 37 C, YPD
How it was run: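 Variants of the tRNA-Arg(CCU) gene, chemically synthesised with a 3% per-site mutation rate at 69 sites, were placed at the native genomic locus in Saccharomyces cerevisiae. The pooled strains were competed in YPD at 37°C for 24 hours in six parallel replicates. Gene amplicons from the start population and from each end population were read by 100-nucleotide paired-end sequencing. Darwinian fitness relative to wild type came from changes in genotype frequencies; genotypes needed ≥ 100 starting reads, and estimates < 0.5 were set to 0.5.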

| Variant | yeast fitness |
| --- | --- |
| GUUCCGUUGGCGUAAUGGUAACGCGUCUACCUCCUAAGGAAACGACUGCGGGUUCGAGUCCCGUACGGAACG | 0.55 |
| GUUCCGUCGGCCUAAUGGUAACGCGUCUCCCUCCUAAGGAGAAGACUGCGGGUUCGAGUCCUGUACGGAACG | 0.587 |
| GUUCCGUUGGCGUAAUGGUAACGGGUCUCCCUCCUAAGGAGCAGACUGCGGGUUCGAGUUCCGAACGGAACG | 0.562 |
| GUUCCGUUGGCGUAAUGGUAACGCGUCUCCCUCCUACGGAGAAGACUGCGGGUUCGAGUCCCGUACGGAGCG | 0.769 |
| GUUCCAUUGGCGUAAUGGUCACGCGUCUCCCUCCUCAGGAGAAGACACCGGGUGCGAGUCCCGUCCGGAACG | ≤ 0.5 |
| GUUCCGUUGGCGUAAUGCUAACGCGUCUCCCUCUUAAGGAGAAGACUGCGGGUUCGAGUCCCGUACGGCACG | ≤ 0.5 |
| GGUCCGUUGGCGUAAUGGUAAUGCGUCUCCCCCCUAAGGAGACGACUGCCGGUUCGAGUCCCGUACGGAACG | ≤ 0.5 |
| GUUCGGUUGGCGUAAUGGUAACGCGUCUUCCUCCUAAGGAGAAGACUGCGGGUGCGAGUGCUGUACGGAACG | ≤ 0.5 |
| GUUCCGUUGGCGUAAUGGUAACGCGUCUCCCUCCUAUGGAGAAGACUGCGGGUUCGAGUCCCGUAAGGAACG | 0.528 |
| GUUCCGUUGGCGUAAUGGUAACGCAUCCCCCUCCUAAGGAGAAGACUGCGGGUUCGAGUCCCGUACGGAACG | 0.891 |
| GUUCCGUUGGCGUAAUGGUAACGCGUCUCCGUCCUUAGGAGAAGACUGCGGGUUCGAGUCCCGUUCGGAACG | 0.517 |
| GUUCCGUUGGCGUGUUGGUAACGCGUCUCCCUCCUAAGUAGAAGACUGCGGGUUCGAGUCUCGUACGGAACG | ≤ 0.5 |
| GUUCCGUUGGCGUAAUGGUAACGCGUCUCCCUCCUAAGGAGAAGACUGAGAGUUAGAGUACCGUACGGAACG | ≤ 0.5 |
| GUUCCGUUGGGGUAAUGGUAACGCGACUCCCUCCAAAGGAGAAGACUGCGGGUUCGAGUCCCGUACCGAACG | ≤ 0.5 |
| GUUCCGUCGGCGUAAAGGAAAUGCGUCCCCCUCCUAAGGAGAAGACUGCGGGUUCGAGUCCCGUACGGAACG | ≤ 0.5 |
| GUUCCGUUGGCGUAAUGGUAACGCGUCUCCCUCCUAAGGAGAAGGCGGCGGGUUCGAGUCCCGUACGGAACG | 0.756 |
| GUUCCGUUGGCGUAAUGGUAACGCGUCUCCCAUCUAAGGAGAAGACUGCGGGUUCGAGUCCCGUACGGAACG | 0.597 |
| GUUCCGUUGGCGCAAUGGUAACGCCUGUCCCUCCUAAGGAGAAGACUGCGGGUUCGAGUCCCGUACGGAACG | 0.539 |
| GUUCCGUUGGCGUAAUGGUAACGCGUCUCCCUCCUAAGGAGAAGACUGCGGGUUCGAGUCCCGUACCUAACG | 0.676 |

| Variant | yeast fitness |
| --- | --- |
| GUUCCGUUGGCGUAAUGGUAACGCGUCUCCCUCCUAAGGAGAAGACUGCGGGUUCGAGUCCCGUACACAACG | 0.819 |
| GUUCCGUUAGCGUAAUGGUAACGCGUCUCCCUCUUAAGGAGAAGACUGCGGGUUCGAGUCCCGUACAGAACG | ≤ 0.5 |
| GUUCCGUUGGCGUAAUGGUAACGCGUCUCCCUCCUAAGGAGAAGGCUGCGGGUUUGAGUCCCGUGCGGAACG | 0.544 |
| GAUCCGUUGGCGUAAUCGUAACGCGUCUCCCUCCUAAGGAGAAGACUGCGGGUUCGAGUCCCGUACGGAUCG | 0.572 |
| GUUCCGUUGGCGUAAUGGUUACGCGUGUACCUCCUAAGGAGAAGACUGCGGGUUCGAAUCCCGUACGGAACG | ≤ 0.5 |
| GUUCCGUUGGCGUAAUGGUAACGCGUCUCCCUCCUUAGGAGAAGACUACUGGUUCGUGUCCCGUACGGAACG | ≤ 0.5 |
| GUUCCGUUGGCGUAAUGAUAACGCGUCUCCCUCCUAGGGAGAAGACUGCGGGUUCGAGUCCCGUACGGAACG | 0.547 |
| GUUCCGUUGGCGUAAUGGUAACGCGUCUCCCUCCUUGGGAGAAGACUGCCGGUUCGAGUCCCGUACGGAACG | ≤ 0.5 |
| GUUCCGUUGGCGUAGUGGUAACGAGUCUCCCUCGUAAGGAGAAGACUGCGGGUUCGAGUCCCGUUCGGAACG | ≤ 0.5 |
| GUUCCGUUGGCGUAAUGGUAUCGCGUCUCCCUCCUAAGGAGAAGACUGCGGGUACCAGUCCCGUACGGAGCG | 0.576 |
| GUUCCGUUGGCGUAAUGGUAAUGCGUCUCCCUCCUAACGAGAAGAUUGCGGGUUCGAGUCCCGUAGGGAACG | ≤ 0.5 |
| GUUCCGUUGGCGUAAUGGUAAGGCGUGUCCCUCCUAAGGAGAAGACUGCGGGUUCGAGCCUUGUACGUAACG | ≤ 0.5 |
| GUUCCGUUGGCGUAAUGGUAACGCGUGUCCCUCCUAAGGAGAAGACUGCGGGUUCGAGUCCCGUACGGAUCG | 0.74 |
| GUUCCGUUGGCGUAAUGGUAACGCGUGUCCCUCCUAAGGCGAAGACUGCGGGUUCGAGUUCCGUACGGAACG | ≤ 0.5 |
| GUGCCGUUGGCGUGAUGGUAACGCGUCUCCCUCCUAAGGAGAAGACUGCGGGUUCGAGUGCCGUACGGAACG | ≤ 0.5 |
| GUUCCGUUGGCGUAAUGGUUACGCGUCUCCUUCCUAAGGAGAAGACUGUGGGUUCGAGUCCCGUACGGAACG | 0.773 |
| GUUCUGUUGGCGUCAUGGUAACGCGUCUCCCUCCUAAGGACAAGACUGCGGGUUCGACUCCCGUAUGGAACG | 0.523 |
| GUUCCGUUGGCGUAAUGGUAAAGCGUCUCCCUCCUAAGGAGAAGACUGCGGGUUCGAGUCCCGUACGCAACG | 0.822 |
| GCUCCGUUGGCGUAAUGGUAACGCGUCUCCCUCCUAAGGAGAAGACUGCGGGUUCGAGUCCCGUGCGGAACG | 0.867 |
